ChEMBL document CHEMBL1155337, “N-substituted bis-C-alkyloxadiazolones as dual effectors: efficient intermediates to amidoximes or amidines and prodrug candidates of potent antimalarials” (Bioorg Med Chem Lett, 2009)
The source made the active and inactive calls. The rule behind the calls is not given here.

Experiments:
[1] = system: Plasmodium vinckei petteri; test: Antimalarial activity against Plasmodium vinckei petteri 279BY infected in Swiss mice (Mus musculus) at 10 mg/kg, intraperitoneal after 4 days; assay type: functional, organism-based; design: dose 10 mg/kg
Outline: (§1)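 Female Swiss mice were infected with P. vinckei petteri 279BY on day 0. Compound was given intraperitoneally or orally once daily for four consecutive days (days 1–4 post infection). Three doses were tested per compound, with 3 mice per dose. Parasitemia was monitored against untreated control, and cleared animals were followed 28 days for recrudescence. ED50 was derived from the dose series.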

[2] = system: Plasmodium vinckei petteri; test: Antimalarial activity against Plasmodium vinckei petteri 279BY infected peroral daily dosed Swiss mice (Mus musculus) assessed as reduction in parasitaemia level measured after 4 days; assay type: functional; settings: po, 96 h; outline: as §1
Plasmodium falciparum = test: Antimalarial activity against chloroquine-sensitive Plasmodium falciparum Nigerian; assay type: functional, organism-based
Outline: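 In vitro IC50 values are means of at least two independent experiments, each run in duplicate.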

Mus musculus [3] = test: Toxicity in Plasmodium vinckei petteri 279BY infected Swiss mice (Mus musculus) at >10 mg/kg, intraperitoneally; assay type: organism-based; settings: in vivo, ip
[4] = system: Plasmodium vinckei petteri; test: Antimalarial activity against Plasmodium vinckei petteri 279BY infected in Swiss mice (Mus musculus) assessed as reduction in parasitaemia level at 5 mg/kg, intraperitoneally relative to control; assay type: functional; design: scale not given: the % may be the effect or the level left; settings: route intraperitoneal; outline: as §1
Mus musculus [5] = test: Toxicity in Plasmodium vinckei petteri 279BY infected Swiss mice (Mus musculus) at 5 mg/kg, intraperitoneally; assay type: organism-based; design: dose 5 mg/kg, route intraperitoneal; settings: in vivo, ip
[6] = system: Plasmodium vinckei petteri; test: Antimalarial activity against Plasmodium vinckei petteri 279BY infected in Swiss mice (Mus musculus) assessed as reduction in parasitaemia level at 10 mg/kg, intraperitoneal measured after 4 days; assay type: functional; settings: ip, 96 h; outline: as §1
[7] = system: Plasmodium vinckei petteri; test: Antimalarial activity against Plasmodium vinckei petteri 279BY infected in Swiss mice (Mus musculus) assessed as reduction in parasitaemia level at 90 mg/kg, perorally relative to control; assay type: functional; design: scale not given: the % may be the effect or the level left; settings: route oral; outline: as §1
[8] = system: Plasmodium vinckei petteri; test: Antimalarial activity against Plasmodium vinckei petteri 279BY infected intraperitoneally daily dosed Swiss mice (Mus musculus) assessed as reduction in parasitaemia after 28 days; assay type: functional; settings: ip, 672 h; outline: as §1
[9] = system: Plasmodium vinckei petteri; test: Antimalarial activity against Plasmodium vinckei petteri 279BY infected in Swiss mice (Mus musculus) assessed as reduction in parasitaemia level at 180 mg, perorally relative to control; assay type: functional; design: scale not given: the % may be the effect or the level left; outline: as §1

Row | Structure (SMILES) | IC50 (Plasmodium falciparum) [nM] | ED50 [2] [mg/kg] | ED50 [6] [mg/kg] | other results
1 | N/C(CCCCCCCCCCCC/C(N)=N/O)=N\O | – | 120 | – | –
2 | CN/C(CCCCCCCCCCCC/C(=N/O)NC)=N\O | 10100 | > 180 | – | Activity [4]: 44%; Activity (Mus musculus [5]): Toxic
3 | Cn1c(CCCCCCCCCCCCc2noc(=O)n2C)noc1=O | – | > 45 | > 20 | –
4 | CCn1c(CCCCCCCCCCCCc2noc(=O)n2CC)noc1=O | 10000 | > 20 | > 10 | –
5 | COCCn1c(CCCCCCCCCCCCc2noc(=O)n2CCOC)noc1=O | 6450 | 90 | > 20 | Activity [7]: 50%
6 | Cl.Cl.N=C(N)CCCCCCCCCCCCC(=N)N | – | > 100 | > 10 | Activity [1]: inactive
7 | O=c1[nH]c(CCCCCCCCCCCCc2noc(=O)[nH]2)no1 | – | 100 | > 20 | –
8 | Cc1c(CCO)sc[n+]1CCCCCCCCCCCC[n+]1csc(CCO)c1C.[Br-].[Br-] [ALBITIAZOLIUM BROMIDE] | – | 13 | 0.2 | –

The next lines start with results.

Row | IC50 (Plasmodium falciparum) [nM] | Structure (SMILES) | ED50 [2] [mg/kg] | ED50 [6] [mg/kg] | other results
9 | 14.4 | CNC(=N)CCCCCCCCCCCCC(=N)NC.Cl.Cl | > 180 | – | Activity [1]: inactive; Activity (Mus musculus [3]): Toxic
10 | 9.2 | COCCNC(=N)CCCCCCCCCCCCC(=N)NCCOC.Cl.Cl | > 90 | 8 | ED50 [8]: 8 mg/kg
11 | 2950 | COCCN/C(CCCCCCCCCCCC/C(=N/O)NCCOC)=N\O | > 180 | – | Activity [4]: 33%; Activity [9]: 16%; Activity (Mus musculus [5]): Toxic
12 | 4950 | O=c1onc(CCCCCCCCCCCCc2noc(=O)n2Cc2ccccc2)n1Cc1ccccc1 | > 90 | > 20 | –
13 | 6200 | CCN/C(CCCCCCCCCCCC/C(=N/O)NCC)=N\O | > 180 | 3.1 | Activity [4]: 76%; Activity [9]: 20%
14 | 4.6 | Cl.Cl.N=C(CCCCCCCCCCCCC(=N)NCc1ccccc1)NCc1ccccc1 | > 90 | > 20 | Activity [1]: inactive
15 | 9.4 | CCNC(=N)CCCCCCCCCCCCC(=N)NCC.Cl.Cl | > 180 | 6.3 | ED50 [8]: 6.3 mg/kg
16 | 1040 | O/N=C(/CCCCCCCCCCCC/C(=N/O)NCc1ccccc1)NCc1ccccc1 | > 90 | > 20 | –
